Screening data deposited in PubChem by The Scripps Research Institute Molecular Screening Center.
ARFGAP1 inh: inhibits rat ARF GTPase activating protein 1 | Arfgap1-stimulated ARF1 GTP hydrolysis, GDP FP detection | inhibition, % at 16.5 µM | 360,000 compounds, 0.26% hits;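 active means inhibition above a per-plate limit, mean inhibition of low control wells plus 3 SD, cut at about 25% in these data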;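 further: 0% = DMSO wells with enzyme and 100% = wells lacking Arfgap1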
Target sequence (Q62848 1-136 limits assumed): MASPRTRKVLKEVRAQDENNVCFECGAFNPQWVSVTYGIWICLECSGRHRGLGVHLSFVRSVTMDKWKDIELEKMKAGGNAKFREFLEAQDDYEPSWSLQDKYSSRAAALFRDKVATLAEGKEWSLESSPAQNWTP
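Assay system: purified rat His6-Arfgap1 residues 1-136 (GAP domain); Reagent: human Δ17 ARF1 bound to GTP; Dosing: 16.5 µM single point, 1.26% DMSO; Times: GTP hydrolysis reaction 2 h at 25 °C; Signal: FP, GDP Alexa 633 tracer displaced from anti-GDP antibody, 620/688 nm; Measure: % inhibition from polarization.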
ASAP1 GAP inh: inhibitors of human ASAP1 ArfGAP activity; Q9ULH1; inhibition, % at 16.5 µM; AID 624377; 360,000 compounds, 0.19% hits; ASAP1-stimulated ARF1 GTP hydrolysis, GDP FP detection; in the data active means inhibition above about 25%;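 further: 0% = vehicle with enzyme and substrate and 100% = no enzyme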
PAFAH1B2 FP inh: blocks human PAF acetylhydrolase 1b catalytic subunit 2 | P68402 | recombinant PAFAH1B2, FP-rhodamine activity probe, fluorescence polarization | inhibition, % at 3.39 µM | 340,000 compounds, 1.2% hits;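 active means inhibition above the mean of all tested compounds plus 3 SD, cut at about 24% in these data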;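 further: 0% = enzyme with DMSO and 100% = wells lacking PAFAH1B2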
pPAFAH FP inh: inhibitors of human plasma PAF acetylhydrolase (pPAFAH) | Q13093 | 330,000 compounds, 1.5% hits | inhibition, % at 3.39 µM | AID 463082 | recombinant pPAFAH, FP-rhodamine probe fluorescence polarization;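 active means inhibition above the mean inhibition across the screen plus 3 SD, cut at about 25% in these data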;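 further: inhibitors block binding of the rhodamine activity-based probe so polarization drops; 0% = enzyme with DMSO and 100% = wells lacking pPAFAH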
PAFAH2 FP inh: inhibitors of human PAFAH2. recombinant PAFAH2, FP-rhodamine activity probe, fluorescence polarization. AID 492956. inhibition, % at 3.39 µM. 340,000 compounds, 0.99% hits;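 active means inhibition above the mean over all tested compounds plus 3 SD, cut at about 30% in these data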;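 further: inhibitors block probe labeling of enzyme so polarization drops; 0% = enzyme with DMSO and 100% = wells lacking PAFAH2 protein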
PAFAH1B3 inh: PAFAH1B3 (human) inhibition; 340,000 compounds, 0.28% hits; AID 492972; inhibition, % at 3.39 µM; recombinant PAFAH1B3, FP-rhodamine probe, fluorescence polarization;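 active means inhibition above the screen-wide average of all tested compounds plus 3 SD, cut at about 25% in these data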;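 further: 0% = enzyme with DMSO only and 100% = wells lacking PAFAH1B3 protein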
Target sequence (Q15102 whole entry, looked up): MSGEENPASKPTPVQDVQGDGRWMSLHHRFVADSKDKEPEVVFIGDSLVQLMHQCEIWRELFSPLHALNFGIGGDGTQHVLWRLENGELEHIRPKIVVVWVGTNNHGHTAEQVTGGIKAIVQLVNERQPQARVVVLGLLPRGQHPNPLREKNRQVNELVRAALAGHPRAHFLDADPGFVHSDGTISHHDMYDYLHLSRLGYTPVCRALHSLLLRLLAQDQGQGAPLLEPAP
Starred values were filed as active, the others as inactive; x = no result given. Most compounds without a hit are left out; they make up all but 2.7% or so of the library.

SMILES	ARFGAP1 inh	ASAP1 GAP inh	PAFAH1B2 FP inh	pPAFAH FP inh	PAFAH2 FP inh	PAFAH1B3 inh
N#CC1=C(S)N(c2ccccc2)C(c2ccc(-c3ccc(Cl)c(Cl)c3)o2)NC1=O (stereo not drawn)	-2	-16	-2	34*	-1	-4
O=C(CCc1ccccc1)c1c(O)cc(O)cc1O	-2	13	42*	10	4	1
CN(C)CC/C=C1/c2ccccc2COc2ccccc21	x	x	x	1	x	x
COC(=O)CC#C[C@H](C)[C@@H](NS(C)(=O)=O)C1CCCCC1	-4	-13	x	x	x	x
Cc1ccc(-n2ncc3c2CCCC3NC(=O)CCCN2CCCC2=O)cc1C (stereo not drawn)	2	-3	6	10	4	2
CN1CCCCC(NC(=O)c2ccc(F)cc2)C1=O (stereo not drawn)	7	-12	x	x	x	x
CCCCNC(=O)Oc1c(Br)cc2sc(=O)oc2c1Br	x	x	x	52*	x	x
O=C(CN1CCN(S(=O)(=O)c2ccc(Br)cc2)CC1)Nc1ccc(F)cc1	5	7	28*	-2	6	1
COC(=O)[C@@]1(Cc2ccccc2)[C@H]2C(=O)N(Cc3ccccc3)C(=O)[C@H]2[C@H]2CN=C(SC)N21	1	2	2	2	-3	6
Cc1nnc(NC(=O)C23CC4CC(C)(CC(C)(C4)C2)C3)s1	2	2	26*	0	-1	1
CC(=O)OC[C@H]1O[C@H](C#Cc2ccc(C(C)(C)C)cc2)C=C[C@H]1OC(=O)Nc1ccccc1	3	-10	x	x	x	x
CC(=NNC(=O)c1cccc(S(=O)(=O)N2CCOCC2)c1)c1ccccc1	4	6	1	3	-7	10
CCOC(=O)[C@@H]1CSCCS(=O)(=O)N1C(=O)[C@H](CC(C)C)NC(=O)OC(C)(C)C	-8	17	x	x	x	x
COc1ccc(NS(=O)(=O)c2cccc(C(=O)NNC(=O)c3ccc(NC(C)=O)cc3)c2)cc1	3	8	-1	26*	1	3
O=C(N/N=C/c1ccoc1)c1cc(Br)ccc1O	-1	9	5	33*	12	15
NS(=O)(=O)c1cccc(NC(=O)COC(=O)CSCc2ccccc2)c1	5	2	2	28*	14	8
COc1ccc(/C=C2\SC(=O)N(CCCC(=O)Nc3cc(Cl)ccc3C(=O)O)C2=O)cc1	-21	-6	38*	-4	3	2
Cc1ccc(N=C2S/C(=C\c3cn(CC(=O)O)c4ccccc34)C(=O)N2C)cc1	-16	-10	5	26*	8	17
c1ccc(Nc2nnc(-c3ccc4c(c3)OCO4)o2)cc1	-3	6	x	x	x	x
COCc1nc(-c2ccc(-c3ccccc3)nc2OC)no1	5	-9	0	26*	-3	1
CC(Nc1ccc(Cl)cc1)c1cc(Cl)ccc1O (stereo not drawn)	5	13	43*	2	-3	9
COc1ccc(OC)c(/C=N/NC(=O)C(=O)N/N=C/c2cc(OC)ccc2OC)c1	15	1	2	-4	-6	4
COc1ccc(NS(=O)(=O)c2ccc(C)c(NC(=O)CN3C(=O)NC4(CCCC4)C3=O)c2)cc1	-6	10	-4	2	-2	11
CC(C)CCNC(=O)Cc1c(C(=O)O)[nH]c2ccc(Cl)cc12	-2	-18	50*	5	7	7
COC(=O)C1=C(C)N(Cc2ccc(C(F)(F)F)cc2)C(=NCc2ccccc2C(F)(F)F)NC1c1ccc(C(F)(F)F)cc1 (stereo not drawn)	20	0	x	x	x	x
CC(C)NC(=O)c1ccc(CSCc2ccccc2Cl)o1	-12	-15	7	6	7	4
CCOc1ccc(/C=C/c2nc(C#N)c(NCCCOC)o2)cc1	8	7	2	28*	-3	15
O=C(NCC1CCCO1)c1ccc(COc2ccc(Cl)cc2)cc1 (stereo not drawn)	-2	4	29*	5	3	-2
Cc1cc(F)ccc1NC(=O)c1ccc(NS(=O)(=O)c2cccs2)cc1	-13	-7	x	x	x	x
CCCC(=O)N1CCC1(C)C(=O)Nc1ccc2c(c1)OCCO2 (stereo not drawn)	-1	7	x	x	x	x
